Test results taken from ChEMBL document CHEMBL3232980, “Studies on the antiproliferative effects of tropolone derivatives in Jurkat T-lymphocyte cells” (2014).
Active and inactive are the calls of the source. No cut-off for these calls is given here.

Assays:
Jurkat [1] = assay: Cell cycle arrest in human Jurkat cells assessed as accumulation at G0/G1-phase at 10 uM after 12 hrs by propidium iodide staining-based flow cytometric analysis (reference value: 4.16%); format: functional
Jurkat [2] = assay: Cell cycle arrest in human Jurkat cells assessed as accumulation at G1-phase at 10 uM after 12 hrs by propidium iodide staining-based flow cytometric analysis (reference value: 65%); format: functional
Jurkat [3] = assay: Cell cycle arrest in human Jurkat cells assessed as accumulation at S-phase at 10 uM after 12 hrs by propidium iodide staining-based flow cytometric analysis (reference value: 19.5%); format: functional
Jurkat [4] = assay: Cell cycle arrest in human Jurkat cells assessed as accumulation at G2/M-phase at 10 uM after 12 hrs by propidium iodide staining-based flow cytometric analysis (reference value: 10%); format: functional
Jurkat [5] = assay: Cell cycle arrest in human Jurkat cells assessed as accumulation at G0/G1-phase at 10 uM after 24 hrs by propidium iodide staining-based flow cytometric analysis (reference value: 2.39%); format: functional
Jurkat [6] = assay: Cell cycle arrest in human Jurkat cells assessed as accumulation at G1-phase at 10 uM after 24 hrs by propidium iodide staining-based flow cytometric analysis (reference value: 60.90%); format: functional
Jurkat [7] = assay: Cell cycle arrest in human Jurkat cells assessed as accumulation at S-phase at 10 uM after 24 hrs by propidium iodide staining-based flow cytometric analysis (reference value: 20.90%); format: functional
Jurkat [8] = assay: Cell cycle arrest in human Jurkat cells assessed as accumulation at G2/M-phase at 10 uM after 24 hrs by propidium iodide staining-based flow cytometric analysis (reference value: 14.30%); format: functional
Jurkat [9] = assay: Cell cycle arrest in human Jurkat cells assessed as accumulation at G0/G1-phase at 10 uM after 36 hrs by propidium iodide staining-based flow cytometric analysis (reference value: 1.80%); format: functional
Jurkat [10] = assay: Cell cycle arrest in human Jurkat cells assessed as accumulation at G1-phase at 10 uM after 36 hrs by propidium iodide staining-based flow cytometric analysis (reference value: 59.10%); format: functional
Jurkat [11] = assay: Cell cycle arrest in human Jurkat cells assessed as accumulation at S-phase at 10 uM after 36 hrs by propidium iodide staining-based flow cytometric analysis (reference value: 23%); format: functional
Jurkat [12] = assay: Cell cycle arrest in human Jurkat cells assessed as accumulation at G2/M-phase at 10 uM after 36 hrs by propidium iodide staining-based flow cytometric analysis (reference value: 14.20%); format: functional
Jurkat [13] = assay: Induction of apoptosis in human Jurkat cells assessed as viable cells at 10 uM after 24 hrs by annexin V-FITC/propidium iodide staining-based FACS flow cytometric analysis (reference value: 99.3%); format: functional; conditions: read-out: Activity
Summary of the method: (§1)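 About 1 × 10^6 log-phase Jurkat cells treated in 6-well plates; untreated controls. Cells washed in cold PBS and resuspended in annexin-binding buffer (10 mM HEPES, 140 mM NaCl, 2.5 mM CaCl2, pH 7.4). Stained with FITC-annexin V plus propidium iodide, then gated by flow cytometry: live (AnnV−/PI−), early apoptotic (AnnV+/PI−), late apoptotic/necrotic (AnnV+/PI+).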

Jurkat [14] = assay: Induction of apoptosis in human Jurkat cells assessed as early apoptotic cells at 10 uM after 24 hrs by annexin V-FITC/propidium iodide staining-based FACS flow cytometric analysis (reference value: 0.32%); format: functional; summary of the method: as §1
Jurkat [15] = assay: Induction of apoptosis in human Jurkat cells assessed as late apoptotic cells at 10 uM after 24 hrs by annexin V-FITC/propidium iodide staining-based FACS flow cytometric analysis (reference value: 0.0401%); format: functional; summary of the method: as §1
Jurkat [16] = assay: Induction of apoptosis in human Jurkat cells assessed as cell death at 10 uM after 24 hrs by annexin V-FITC/propidium iodide staining-based FACS flow cytometric analysis (reference value: 0.348%); format: functional
Summary of the method: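 ~1×10^6 log-phase Jurkat cells (RPMI 1640, 10% FBS, pen/strep, L-glutamine) treated in 6-well plates; untreated wells as controls. Cells washed in cold PBS and resuspended in annexin-binding buffer (10 mM HEPES, 140 mM NaCl, 2.5 mM CaCl2, pH 7.4). Stained with fluorescein-annexin V plus PI and read by flow cytometry. Gates: live A−/PI−, early apoptotic A+/PI−, late apoptotic/necrotic A+/PI+.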

Jurkat [17] = assay: Induction of apoptosis in human Jurkat cells assessed as caspase 3/7 activation at 10 uM after 6 hrs by luminescence assay (reference value: 59,417 +/- 10002.74 no unit); format: functional
Jurkat [18] = assay: Induction of apoptosis in human Jurkat cells assessed as caspase 3/7 activation at 10 uM after 12 hrs by luminescence assay (reference value: 69,935 +/- 7003.63 no unit); format: functional
Jurkat [19] = assay: Induction of apoptosis in human Jurkat cells assessed as caspase 3/7 activation at 10 uM after 24 hrs by luminescence assay (reference value: 136,627 +/- 31846.96 no unit); format: functional
Jurkat [20] = assay: Induction of apoptosis in human Jurkat cells assessed as caspase 3/7 activation at 10 uM after 48 hrs by luminescence assay (reference value: 109,510 +/- 4710.453 no unit); format: functional
Jurkat [21] = assay: Induction of apoptosis in human Jurkat cells assessed as caspase 8 responsive cells level at 10 uM after 24 hrs by FACS flow cytometric analysis (reference value: 0.32%); format: functional
[22] = molecular target: T1, Histone deacetylase (Homo sapiens) (UniProt Q13547+O15379+Q9UBN7+Q92769+Q9UQL6+Q8WUI4+Q9BY41+Q96DB2+P56524+Q9UKV0+Q969S8); conditions: Jurkat, at 10 µM
[23] = molecular target: T1, Histone deacetylase (Homo sapiens); conditions: Jurkat
[24] = molecular target: T1, Histone deacetylase (Homo sapiens); conditions: Jurkat; remark: listed apart in the source
Jurkat [25] = assay: Increase in p21 protein expression in human Jurkat cells at 10 to 50 uM after 24 hrs by FACS flow cytometric analysis; format: functional, cell-based
Summary of the method: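 Jurkat cells (~1 × 10^6, log phase) treated 24 h at 10 or 50 µM; no-inhibitor controls. Fixed in 4% PFA for 20 min, held overnight at 4°C in 5% BSA/PBS, permeabilized with 0.5% Triton X-100, blocked with 10% goat serum. Stained with anti-p21 (1:100) and FITC secondary (1:1000). Read-out was geometric mean fluorescence intensity by flow cytometry.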

Jurkat [26] = assay: Increase in p21 mRNA level in human Jurkat cells at 10 to 50 uM after 24 hrs by quantitative RT-PCR analysis; format: functional, cell-based
Summary of the method: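 Roughly 5 × 10^6 Jurkat cells treated 24 h at 10 and 50 µM; untreated cells served as controls. RNA extracted with Trizol, and 2 µg reverse-transcribed. p21 and beta-actin quantified by TaqMan real-time PCR, run in triplicate.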

| SMILES | Activity (Jurkat [1]) [%] | Activity (Jurkat [2]) [%] | Activity (Jurkat [3]) [%] | Activity (Jurkat [4]) [%] | Activity (Jurkat [5]) [%] | Activity (Jurkat [6]) [%] | Activity (Jurkat [7]) [%] | Activity (Jurkat [8]) [%] | Activity (Jurkat [9]) [%] | Activity (Jurkat [10]) [%] | Activity (Jurkat [11]) [%] | Activity (Jurkat [12]) [%] | viability at 10 µM (Jurkat [13]) [%] | Activity (Jurkat [14]) [%] | Activity (Jurkat [15]) [%] | Activity (Jurkat [16]) [%] | RLU (Jurkat [17]) | RLU (Jurkat [18]) | RLU (Jurkat [19]) | RLU (Jurkat [20]) | also measured |
| --- | --- | --- | --- | --- | --- | --- | --- | --- | --- | --- | --- | --- | --- | --- | --- | --- | --- | --- | --- | --- | --- |
| O=c1cc(-c2ccccc2)cccc1O | 16.3 | 71.5 | 10.2 | 1.25 | 13.9 | 66.5 | 15.8 | 2.58 | 13.4 | 65.9 | 14.6 | 4.35 | 99.4 | 0.4 | 0.0285 | 0.186 | 73949 | 110650 | 80438 | 71048 | Activity (Jurkat [21]): 0.4%; inhibition [22]: inactive; Flu intensity [23]: 2.12; Flu intensity [24]: 24 |
| O=c1c(O)ccccc1-c1ccccc1 | 22.3 | 64.3 | 11.1 | 1.39 | 13.9 | 70.2 | 13.3 | 1.81 | 18.5 | 64.2 | 13.3 | 2.97 | 98.9 | 0.434 | 0.158 | 0.513 | 88661 | 97513 | 76948 | 105357 | Activity (Jurkat [25]): Active; Activity (Jurkat [26]): inactive; Activity (Jurkat [21]): 0.43%; inhibition [22]: inactive; Flu intensity [23]: 13.7; Flu intensity [24]: 24.6 |
| O=C(CCCCCCC(=O)Nc1ccccc1)NO [VORINOSTAT] | 20.4 | 25.9 | 31.6 | 19.7 | 48.9 | 7.46 | 19.9 | 12.3 | 60.8 | 6.9 | 15.6 | 14.9 | 62.6 | 35.9 | 0.412 | 1.03 | 53518 | 157988 | 125484 | 95463 | Activity (Jurkat [21]): 35.9% |
